Results on 7 molecules are retold here after ChEMBL document CHEMBL4261527, “Benzylsulfanyl benzo-heterocycle amides and hydrazones as new agents against drug-susceptible and resistant Mycobacterium tuberculosis” (Medchemcomm, 2017).

For test [1], the system named is Mycobacterium tuberculosis. The experiment in a line: Antimycobacterial activity against extensively drug-resistant Mycobacterium tuberculosis clinical isolate. The class given is functional. The method, boiled down: (§1)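 Clinical isolates coded 960 (drug-susceptible), 330 (MDR) and 431 (XDR); MIC reported in μM.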
Test [2] deals with Mycobacterium tuberculosis. The experiment in a line: Antimycobacterial activity against streptomycin-resistant Mycobacterium tuberculosis ATCC 35820 by resazurin dye based fluorimetric method. The class given is functional.
Test [3] concerns Mycobacterium tuberculosis. As to the kind of experiment: Antimycobacterial activity against ethionamide-resistant Mycobacterium tuberculosis ATCC 35830 by resazurin dye based fluorimetric method. The class given is functional. A general note: Resazurin is reduced to fluorescent resorufin, in cell work by metabolically active cells.
Test [4] has as its system Mycobacterium tuberculosis. The experiment in a line: Antimycobacterial activity against ethambutol-resistant Mycobacterium tuberculosis ATCC 35837 by resazurin dye based fluorimetric method. The class given is functional.
The test system of test [5] is Mycobacterium tuberculosis. The experiment in a line: Antimycobacterial activity against rifampicin-resistant Mycobacterium tuberculosis H37Rv by resazurin dye based fluorimetric method. The class given is functional.
Test [6] deals with Mycobacterium tuberculosis. The experiment in a line: Antimycobacterial activity against kanamycin-resistant Mycobacterium tuberculosis ATCC 35827 by resazurin dye based fluorimetric method. In kind it is functional.
Test [7] relates to Mycobacterium tuberculosis. The experiment in a line: Antimycobacterial activity against multidrug-resistant Mycobacterium tuberculosis clinical isolate. The class given is functional. The method in brief: as §1
For test [8], the system named is Mycobacterium tuberculosis. As to the kind of experiment: Antitubercular activity against Mycobacterium tuberculosis H37Ra harboring pTYOK infected in Balb/c mouse assessed as bacterial growth inhibition at 3.1 mg/kg qd measured at 2 days interval for 6 days by luminometric method. In kind it is functional, organism-based. The method, boiled down: (§2)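 Mice infected with marker-free autoluminescent Mtb H37Ra and dosed once daily for 6 consecutive days; vehicle CMC-Na. Read-out is the luminescence ratio RLU on day n over RLU on day 0, plotted against days after the first treatment.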

For test [9], the system named is Mycobacterium tuberculosis. The experiment in a line: Potency index, ratio of isoniazid MIC to test compound MIC for extensively drug-resistant Mycobacterium tuberculosis clinical isolate. In kind it is functional.
In test [10] the test system is Mycobacterium tuberculosis. As to the kind of experiment: Potency index, ratio of ftivazide MIC to test compound MIC for extensively drug-resistant Mycobacterium tuberculosis clinical isolate. In kind it is functional.
In test [11] the test system is Mycobacterium tuberculosis. The experiment in a line: Antitubercular activity against Mycobacterium tuberculosis H37Ra harboring pTYOK infected in Balb/c mouse assessed as bacterial growth inhibition at 10 mg/kg qd measured at 2 days interval for 6 days by luminometric method. The class given is functional, organism-based. The method, boiled down:
as §2

In brackets after ≈: the same amount, converted by molar mass. Activity calls are given as the source filed them. The calls are words filed in the database; no cut-off is given here.

For the molecule `O=C(N/N=C/c1ccc(CSc2nc3ccccc3s2)cc1)c1ccncc1`, the minimum inhibitory concentration (MIC) in test [1] is over 12.8 µM; in [2], 0.312 µg/mL (≈ 0.771 µM); in [3] it was 1.25 µg/mL (≈ 3.09 µM); in [4], 0.312 µg/mL (≈ 0.771 µM); in test [5], 0.625 µg/mL (≈ 1.55 µM); in test [6], 0.312 µg/mL (≈ 0.771 µM). In addition, in test [7], the MIC is 6.4 µM (≈ 2.59 µg/mL).

For the molecule `O=C(N/N=C/c1ccc(CSc2nc3ccccc3[nH]2)cc1)c1ccncc1`, the MIC was over 12.8 µM in test [1]; 0.156 µg/mL (≈ 0.403 µM) in test [2]; 1.25 µg/mL (≈ 3.23 µM) in [3]; 0.156 µg/mL (≈ 0.403 µM) in test [4]; 0.312 µg/mL (≈ 0.805 µM) in [5]; 0.156 µg/mL (≈ 0.403 µM) in test [6]. Besides, in test [7], it took 6.4 µM (≈ 2.48 µg/mL) to inhibit growth (MIC).

In the case of `O=C(N/N=C/c1ccc(CSc2nc3ccccc3o2)cc1)c1ccncc1`, the “growth inhibition (GI)” value in test [8] was “Active”. The minimal inhibitory concentration (MIC) in test [1] worked out at 3.2 µM (≈ 1.24 µg/mL); in [2], 0.156 µg/mL (≈ 0.402 µM); in [3] it was 1.25 µg/mL (≈ 3.22 µM); in test [4] it was 0.156 µg/mL (≈ 0.402 µM); in test [5] it was 0.312 µg/mL (≈ 0.803 µM); in test [6] it was 0.156 µg/mL (≈ 0.402 µM). The molecule also registered an MIC in [7] of 6.4 µM (≈ 2.49 µg/mL). In addition, the figures for the Ratio in [9] and in test [10] were 20 and 10, respectively.

Consider `NNC(=O)c1ccncc1` [ISONIAZID], for which the results for the MIC in test [1] and in test [7] were 64 µM (≈ 8.78 µg/mL) and 8 µM (≈ 1.1 µg/mL), respectively.

Regarding `COc1cc(/C=N/NC(=O)c2ccncc2)ccc1O` [FTIVAZIDE], the minimum inhibitory concentration (MIC) came to 32 µM (≈ 8.68 µg/mL) in test [1]; 0.312 µg/mL (≈ 1.15 µM) in [2]; 1.25 µg/mL (≈ 4.61 µM) in [3]; 0.312 µg/mL (≈ 1.15 µM) in [4]; 0.312 µg/mL (≈ 1.15 µM) in [5]; 0.156 µg/mL (≈ 0.575 µM) in test [6]. 16 µM (≈ 4.34 µg/mL) was the least that counted as inhibitory in test [7] (MIC).

Turning to `O=C(NCc1ccc(CSc2nc3ccccc3o2)cc1)c1ccncc1`, the MIC in [1] is 16 µM (≈ 6.01 µg/mL); in test [7], 2 µM (≈ 0.751 µg/mL).

Consider `CO[C@H]1/C=C/O[C@@]2(C)Oc3c(C)c(O)c4c(O)c(c(/C=N/N5CCN(C)CC5)c(O)c4c3C2=O)NC(=O)/C(C)=C\C=C\[C@H](C)[C@H](O)[C@@H](C)[C@@H](O)[C@@H](C)[C@H](OC(C)=O)[C@@H]1C` [RIFAMPIN], for which the MIC in test [1] and in test [7] was over 19 µM each time. In addition, the “growth inhibition (GI)” value in test [11] is “Active”.

As a reminder, the MIC is the least concentration at which growth counts as inhibited. A higher MIC goes with weaker potency.
